# From PubChem BioAssay
# A selection: hits, their analogues and other compounds. The true share with any hit is near 2%.
# DNMT1 inh: human DNMT1 methyltransferase inhibitors, primary screen, biochemical, molecular beacon, fluorescence, HinP1I cleavage, uHTS. AID 588458, 2011. inhibition (reported as % activation of signal), % at 10 µM. actives 0.83% (n = 360,000). DNA (cytosine-5)-methyltransferase 1 (Homo sapiens), P26358; in the data active means inhibition above about 50%
# Scp1 inh: Scp-1 phosphatase inhibitors, primary screen, biochemical, colorimetric, uHTS. Carboxy-terminal domain RNA polymerase II polypeptide A small phosphatase 1 (Homo …. Recombinant Scp1, phosphopeptide, malachite green phosphate absorbance. inhibition, % at 20 µM. actives 0.88% (n = 340,000). AID 493091, 2011;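 active means inhibition above about 50% at 20 µM, limit read from the data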;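 further: plate controls were DMSO wells with enzyme for no effect and wells lacking enzyme for full effect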
# Target sequence (Q9GZU7 76-261 limits assumed): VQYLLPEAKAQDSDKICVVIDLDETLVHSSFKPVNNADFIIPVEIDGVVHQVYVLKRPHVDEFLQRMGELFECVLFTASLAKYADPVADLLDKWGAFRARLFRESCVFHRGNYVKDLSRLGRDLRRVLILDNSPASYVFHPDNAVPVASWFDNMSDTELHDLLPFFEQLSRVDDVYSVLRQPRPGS
#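 System: truncated SCP-1 phosphatase (76-261aa); medium: Tris acetate buffer pH 5.5 with MgCl2 and Tween-20; incubation: 45 min room-temperature reaction, 5 min colour, 30 min stabiliser; compound: single 20 µM dose, 1% DMSO; reagent: Phosphorylated 17-residue peptide substrate; read-out: % inhibition at 20 µM; technique: colorimetric free-phosphate detection, absorbance 630 nm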
# LMPTP inh: LMPTP phosphatase inhibitors, primary screen, biochemical, fluorescence intensity, uHTS. Low molecular weight phosphotyrosine protein phosphatase (Homo sapiens), P24666. recombinant LMPTP-A, OMFP fluorogenic substrate. inhibition, % at 20 µM. actives 0.22% (n = 360,000);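 active means compounds that cut the enzyme signal by at least half of the control window in the single-dose screen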;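 further: plate controls were DMSO wells with enzyme plus substrate for no effect and substrate without enzyme for full effect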
# Target sequence (P24666 whole entry, looked up): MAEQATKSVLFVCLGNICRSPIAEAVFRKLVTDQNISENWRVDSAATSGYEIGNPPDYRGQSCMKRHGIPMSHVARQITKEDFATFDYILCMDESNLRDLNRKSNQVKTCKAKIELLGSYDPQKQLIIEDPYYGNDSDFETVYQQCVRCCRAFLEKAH
#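 Material: LMPTP-A; amount: 0.625 nM enzyme; doses: single 20 µM dose; times: reaction 50 min, room temperature, dark; technique: fluorescence intensity of OMFP turnover product; benchmarks: no-enzyme and uninhibited controls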
# Rpn11 inh: Rpn11 (PSMD14) deubiquitinase inhibitors, primary screen, biochemical, fluorescence polarization, uHTS; 26S proteasome non-ATPase regulatory subunit 14 (Homo sapiens), O00487; human 26S proteasome, Ub4-pepOG fluorescence polarization; 20S core pre-blocked with epoxomicin; inhibition, % at 20 µM; actives 0.59% (n = 360,000); AID 588493, 2011;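 active means inhibition at 20 µM, scaled to each plate's controls, above about 33%, limit read from the data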
# Target sequence (O00487 whole entry, looked up): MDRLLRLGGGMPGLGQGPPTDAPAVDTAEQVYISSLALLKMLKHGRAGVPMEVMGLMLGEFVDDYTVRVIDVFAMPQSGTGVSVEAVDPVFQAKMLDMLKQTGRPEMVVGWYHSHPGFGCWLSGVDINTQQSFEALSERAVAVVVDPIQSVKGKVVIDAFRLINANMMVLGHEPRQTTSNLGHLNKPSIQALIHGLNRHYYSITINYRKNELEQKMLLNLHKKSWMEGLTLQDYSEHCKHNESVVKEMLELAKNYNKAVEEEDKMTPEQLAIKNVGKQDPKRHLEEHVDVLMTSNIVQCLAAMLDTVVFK
# STEP block: STEP phosphatase inhibitors, primary screen, biochemical, fluorescence intensity, uHTS; Tyrosine-protein phosphatase non-receptor type 5 (Homo sapiens), P54829; recombinant STEP, OMFP fluorogenic substrate; inhibition, % at 20 µM; actives 0.25% (n = 360,000); AID 588621, 2011;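 active means inhibition at 20 µM, scaled per plate between control wells, above about 37%, limit read from the data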;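 further: 0% = DMSO with enzyme and substrate and 100% = substrate only without enzyme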
#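 Test system: STEP tyrosine phosphatase / Reagent: OMFP at 25 µM / Doses: 20 µM, 1% DMSO / Read-out: percent inhibition scaled to no-enzyme and uninhibited-enzyme controls, plate-pattern corrected / Detection: FITC-channel fluorescence of OMFP product / Medium: Bis-Tris buffer pH 6.0, 2.5 mM DTT, 0.005% Tween 20 / Schedule: 20 min at room temperature, dark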
# DNMT1 confirm: DNMT1 methyltransferase inhibitor retest, confirmation, biochemical, molecular beacon, fluorescence, single concentration; shares compounds with DNMT1 inh; DNMT1 molecular beacon HinP1I cleavage; inhibition, % at 10 µM; actives 8% (n = 2,300); AID 602385, 2012;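 active means average inhibition of at least 30% in the single-concentration confirmation test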
# Beacon interf: counter-screen for DNMT1 inhibitors: spectral interference. activation (fluorescence interference), % at 10 µM. AID 602387. DNMT1 molecular beacon spectral interference counterscreen, fluorescence 485/520. actives 1% (n = 2,300). shares compounds with DNMT1 inh;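 active means activation of at least 30% at 10 µM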;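 further: DNMT1 catalytic domain with a HinP1I cleavage step and a FAM/dabcyl DNA beacon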
# The depositor's hits bear a star; x = no result given.
SMILES,DNMT1 inh,Scp1 inh,LMPTP inh,Rpn11 inh,STEP block,DNMT1 confirm,Beacon interf
COc1cc(NS(=O)(=O)c2ccc(NC(=S)NC(C)=O)cc2)nc(OC)n1,53.8*,12.6,-2.2,-5.7,2.4,1.5,1.9
Cc1ccnc(NS(=O)(=O)c2ccc(NC(=O)Cc3ccc(F)cc3)cc2)n1,4.1,-0.9,-2.1,-2.0,-1.5,x,x
O=C(O)C1CSC(c2ccco2)N1 (stereo unspecified),96.9*,66.6*,57.6*,18.7,31.9,17.3,-3.7
N=C1/C(=C\c2ccc(SCc3ccco3)o2)C(=O)N=C2SC=NN12,106.1*,31.6,30.3,12.5,8.5,4.2,4.6
COc1cc(C(C#N)N2CCC(c3ccccc3)=N2)ccc1O (stereo unspecified),-1.8,-8.4,0.4,-2.2,0.8,x,x
CCOc1ccc(Cl)cc1-c1cc(C(=O)NC2CCCCC2)[nH]n1,74.3*,x,1.5,14.2,-0.4,0.5,1.3
C=CCn1c(SCC(=O)Nc2ccc3c(c2)OCO3)nnc1-c1ccccc1,52.1*,4.8,3.2,-5.4,0.7,1.4,5.9
Fc1cc(F)c2nc(Nc3nc4cc5c(cc4s3)OCO5)sc2c1,71.6*,0.9,11.4,-6.0,0.6,-0.6,-4.2
CN(Cc1ccc(C(C)(C)C)cc1)C(=O)c1ccc2c(=O)n3c(nc2c1)CCC3,-2.3,-2.7,-0.6,1.5,-0.4,x,x
O=c1c(-c2c(O)cc(O)c3c(=O)cc(-c4ccc(O)cc4)oc23)c(-c2ccc(O)cc2)oc2cc(O)cc(O)c12,93.4*,52.8*,15.4,-3.8,-2.7,12.3,7.3
Cc1ccc(NC(=O)c2noc3c2CCC3)cc1C,94.9*,78.2*,8.9,-16.1,11.5,8.8,-2.1
CNC(=O)COC(=O)c1cc(-c2ccco2)nc2ccccc12,56.1*,75.7*,12.3,-16.4,3.8,18.6,2.0
Cc1ccc(NC(=O)c2ccc(NC(=O)c3ccccc3)cc2)cc1C,57.2*,-7.8,4.8,-5.7,-1.7,4.5,5.3
CCC(Cc1ccccc1)OC(=O)c1ccccc1C(=O)O (stereo unspecified),0.0,-13.2,0.5,1.0,-1.7,x,x
Cc1[nH]c2ccccc2c1/C=N/n1cnnc1,0.3,-11.9,-0.4,-3.2,-1.1,x,x
Oc1ccc(-c2cn3ccccc3n2)cc1,152.9*,0.2,-1.1,-1.0,1.1,4.7,1.9
CSc1nc(Sc2cccc(Cl)c2)c2ccccc2n1,86.8*,2.6,0.8,3.0,1.8,6.6,4.1
O=C(NCCc1c[nH]c2ccccc12)c1[nH]c(C(F)(F)F)nc1-c1ccccc1,-8.2,x,0.1,-2.3,-1.4,x,x
Cc1ccc(S(=O)(=O)c2nc(-c3ccccc3F)oc2N2CC(C)OC(C)C2)cc1 (stereo unspecified),1.1,-7.2,0.4,0.9,0.0,x,x
COc1ccccc1NC(=O)C1CCCN(c2cnccn2)C1 (stereo unspecified),-2.6,-4.5,-0.1,4.7,2.0,x,x
O=C(CCNS(=O)(=O)c1ccccc1C(F)(F)F)N1CCCCCCC1,52.5*,-4.9,0.4,-4.0,-2.1,2.0,3.2
Cn1ncn2c(=O)c3c(nc12)-c1ccccc1CC31CCCC1,85.5*,-9.4,1.2,-1.1,1.8,0.9,3.5
CCOC(=O)C1CCN(c2c(NCCCN3CCCCC3)c(=O)c2=O)CC1,92.8*,-7.4,-0.4,-2.5,2.9,3.7,2.4
O=C(CC(=O)c1ccccc1)Nc1cccc([N+](=O)[O-])c1,-4.6,x,0.4,-0.5,1.5,x,x
CC(c1ccccc1)N1CCC(CNC(=S)Nc2cccc(Cl)c2)C1 (stereo unspecified),-2.0,-5.4,0.6,3.5,3.7,x,x
SMILES,DNMT1 inh,Scp1 inh,LMPTP inh,Rpn11 inh,STEP block,DNMT1 confirm,Beacon interf
ON=Cc1cccn1-c1ccccc1,-1.0,-3.7,-0.2,-4.8,-1.6,x,x
Cc1ccc(-c2nc3ncccc3o2)cc1NC(=O)Cc1ccc(Cl)cc1,76.3*,-12.1,-1.0,4.6,-4.1,3.4,4.4
COc1ccc(C(C(=O)NC2CCCC2)N(C(=O)c2snc(-c3ccc(F)cc3)c2N)c2ccccc2)cc1 (stereo unspecified),57.8*,-2.4,-3.9,-6.4,-0.8,2.8,3.8
CC(C)=CCN1CCN(Cc2cnc(C)s2)CC1CCO (stereo unspecified),1.2,2.9,6.0,1.6,3.1,x,x
Cc1ccc(S(=O)(=O)N2[C@@H](c3ccc(Cl)cc3)C(C(=O)O)=C[C@H]2CC2CCCC2)cc1,9.8,4.1,0.3,10.5,0.6,x,x
CC(=O)Nc1ccc(C(=O)N2CCCCC2c2cc(C(=O)N3CCOCC3)no2)cc1 (stereo unspecified),2.7,x,-1.1,-4.6,-3.7,x,x
Cc1cc(NC(=O)c2cc3ncc(Br)cn3n2)no1,4.1,-5.9,-0.4,-4.4,-1.0,x,x
C[C@H](CO)N1C[C@H](C)[C@@H](CN(C)C(=O)Nc2ccc(C(F)(F)F)cc2)Oc2c(NC(=O)CCC(F)(F)F)cccc2C1=O,-1.8,1.9,2.6,-1.7,-2.2,x,x
Cc1nc(SCC(=O)NCc2ccco2)c2c3c(sc2n1)CCCC3,-0.1,8.9,1.9,0.8,4.6,x,x
Cc1cc(C)cc(-n2c3nc4ccccc4nc3c3c(=O)n(Cc4ccco4)cnc32)c1,98.1*,4.6,56.3*,19.2,2.0,-0.1,-3.8
CC1Oc2ccc(C#N)cc2N(Cc2cccc(F)c2)C1=O (stereo unspecified),1.4,x,-0.3,1.2,0.8,x,x
O=C(NN1C(=O)/C(=C/c2cccc(O)c2)SC1=S)c1ccccc1O,0.7,-11.3,2.7,-3.1,-2.4,x,x
O=C(Nc1ccccc1)Nc1nnc(/C=C/c2ccccc2Cl)s1,89.4*,-12.2,0.5,4.2,1.5,1.0,1.1
O=C(CN1CCCc2ccccc21)NCCc1ccc(F)cc1,-2.4,0.6,0.5,8.4,-1.0,x,x
CC(=O)Nc1nc2cc([N+](=O)[O-])ccc2s1,4.8,-3.0,-1.2,13.7,2.0,x,x
